Results on 47 molecules are retold here after ChEMBL document CHEMBL1121524, “Studies of hypolipidemic agents. 1. Synthesis and hypolipidemic activities of alkoxycinnamic acid derivatives” (1980).

Test [1] is filed under the species Rattus norvegicus. As to the kind of experiment: Hypolipidemic activity expressed as percentage decrease in triglyceride in rat, at dosage of 50 mg for 7 days. Type of test: functional. The essentials:
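Male Sprague-Dawley rats, 4 weeks old, kept on CE-2 chow for at least 1 week, then grouped (generally five per group). Compound was mixed into CE-2 powder and fed ad libitum for the stated period; controls received plain CE-2 powder. Diet level is given as mg/100 g (mg%), about equal to mg/kg/day. Total serum triglyceride was measured by the Ryan and Rasho method and reported as percent depression versus control group mean. Significance was p < 0.05.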

Test [2] is filed under the species Rattus norvegicus. The test is described as follows: Tested for the hypolipidemic activity, expressed as percent decrease in serum cholesterol in rat, at dosage of 50 mg for 7 days. It is filed as functional. Summed up:
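Male Sprague-Dawley rats, 4 weeks old, kept on CE-2 chow for at least 1 week, then grouped (generally five per group). Compound was mixed into CE-2 powder and fed ad libitum for the stated period; controls received plain CE-2 powder. Diet level is given as mg/100 g (mg%), about equal to mg/kg/day. Total serum cholesterol was measured by the Zak et al. method and reported as percent depression versus control group mean. Significance was p < 0.05.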

With `CCCCCCCCOc1ccc(/C=C(\C)C(=O)OCC(O)CO)cc1` (centres undefined), the Decrease in test [1] worked out at 21%; in test [2], 8%.

Regarding `CCCCCCCCCCCCCCOc1ccc(/C=C(\C)C(=O)OCC2COC(C)(C)O2)cc1` (centres undefined), the results for the Decrease in test [1] and in test [2] were 2% and 9%, respectively.

`CCCCCCCCCCCCCCOc1ccc(/C=C(\C)C(=O)OCCOC(=O)/C(C)=C/c2ccc(OCCCCCCCCCCCCCC)cc2)cc1`: the values for the Decrease in test [1] and in test [2] were -9% and -1%, respectively.

In the case of `CCCCCCCCCCCCCCCCOc1ccc(/C=C(\C)C(=O)Oc2ccccc2)cc1`, the Decrease in test [1] came to 46%; in test [2], 12%.

For the molecule `CCCCCCCCCCCCCCOc1ccc(/C=C(\C)C(=O)OCCN(C)C)cc1.Cl`, the Decrease in test [1] is on record as 35%; in test [2], 8%.

For the molecule `CCCCCCCCCCCCOc1ccc(/C=C/C(=O)OCC(O)CO)cc1` (centres undefined), the Decrease in test [1] was 38%; in test [2], 17%.

Regarding `CCCCCCCCCCCCCCCCCCOc1ccc(/C=C(\C)C(=O)OCC(O)CO)cc1` (centres undefined), the values for the Decrease in test [1] and in test [2] were 3% and -1%, respectively.

As to `CCCCCCCCCCCCOc1ccc(/C=C/C(=O)OCCCl)cc1`, the Decrease in test [1] stood at 46%; in test [2], 16%.

As to `C/C(=C\c1ccc(-c2ccccc2)cc1)C(=O)OCC(O)CO` (centres undefined), the figures for the Decrease in test [1] and in test [2] were -17% and 16%, respectively.

On to `CCCCCCCCCCCCOc1ccc(/C=C(\C)C(=O)OCCS(=O)(=O)[O-])cc1.[Na+]`, for which the Decrease in test [1] was found to be 63%; in test [2], 27%.

Consider `CCCCCCCCCCCCCCCCCCOc1ccc(/C=C/C(=O)OCCCCl)cc1`, for which the Decrease is given as 3% in test [1] and 9% in test [2].

As to `C/C(=C\c1ccc(-c2ccc(Cl)cc2)cc1)C(=O)OCC(O)CO` (centres undefined), the Decrease worked out at 18% in test [1] and 11% in test [2].

With `CCCCCCCCCCCCCCOc1ccc(/C(C)=C/C(=O)O)cc1`, the Decrease in test [1] stood at 41%; in test [2], 5%.

As for `CCCCCCCCCCCCOc1ccc(/C=C/C(=O)O)cc1`, the Decrease in test [1] is on record as 52%; in test [2] it was 15%.

On to `CCCCCCCCCCCCCCOc1ccc(/C=C(\C)C(=O)OCC(O)CO)cc1` (stereo in doubt; 98), for which the Decrease in test [1] is on record as 9%; in test [2] it was -2%.

Regarding `CCCCCCCCOc1ccc(/C=C/C(=O)OCCOC(=O)/C=C/c2ccc(OCCCCCCCC)cc2)cc1`, the values for the Decrease in test [1] and in test [2] were 9% and 4%, respectively.

Turning to `CCCCCCCCCCCCOc1ccc(/C=C(\C)C(=O)OCc2cccnc2)cc1`, the Decrease in test [1] came out at 60%; in test [2], 24%.

For `CCCCCCCCOc1ccc(/C=C(\C)C(=O)OCc2ccccc2)cc1`, the Decrease in test [1] is given as 18%; in test [2] it was 5%.

With `CCCCCCCCCCCCOc1ccc(/C=C(\C)C(=O)OCC(COC(=O)c2ccccc2)OC(=O)c2ccccc2)cc1` (centres undefined), the figures for the Decrease in test [1] and in test [2] were 47% and 3%, respectively.

In the case of `CCCCCCCCCCCCCCOc1ccc(/C=C(\C)C(=O)OCC(COC(C)=O)OC(C)=O)cc1` (centres undefined), the Decrease in test [1] is 41%; in test [2] it was 4%.

Turning to `CCCCCCCCCCCCCCOc1ccc(/C=C/C(=O)OCCO)cc1`, the values for the Decrease in test [1] and in test [2] were 24% and 10%, respectively.

Turning to `CCCCCCCCCCCCCOc1ccc(/C=C(\C)C(=O)O)cc1`, the Decrease in test [1] was -4%; in test [2] it was 13%.

Consider `CCCCCCCCCCCCCCCCCCOc1ccc(/C=C(\C)C(=O)O)cc1`, for which the values for the Decrease in test [1] and in test [2] were -54% and -12%, respectively.

With `CCCCCCCCCCCCCCCCOC(=O)/C=C/c1ccc(OCCCCCCCCCCCCCCCC)cc1`, the figures for the Decrease in test [1] and in test [2] were 27% and 11%, respectively.

For `CCCCCCCCCCCCCCOc1ccccc1/C=C(\C)C(=O)O`, the Decrease was 7% in test [1] and -9% in test [2].

As to `C=C(C)C(=O)OCCOC(=O)/C(C)=C/c1ccc(OCCCCCCCCCCCC)cc1`, the results for the Decrease in test [1] and in test [2] were 43% and 17%, respectively.

With `CCCCCCCCCCCCCCCCCCOc1ccc(/C=C/C(=O)O)cc1`, the Decrease in test [1] was determined as 9%; in test [2] it was 0%.

`CCCCCCCCOc1ccc(/C=C(\C)C(=O)O)cc1`: the Decrease is 8% in test [1] and 10% in test [2].

Turning to `CCCCCCCCCCOc1ccc(/C=C(\C)C(=O)OCC(O)CO)cc1` (centres undefined), the Decrease in test [1] stood at 52%; in test [2], 10%.

With `CCCCCCCCCCCCCCOc1ccc(/C=C(\C)C(=O)OC)cc1`, the Decrease in test [1] stood at 44%; in test [2] it was 10%.

For `CCCCCCCCCCCCCCOc1ccc(/C=C(\C)C(=O)OCC(O)COC(=O)/C(C)=C/c2ccc(OCCCCCCCCCCCCCC)cc2)cc1` (centres undefined), the Decrease in test [1] and in test [2] was 6% each time.

Take `C=C(C)C(=O)OCCOC(=O)/C=C/c1ccc(OCCCC)cc1`: the Decrease in test [1] is reported as 17%; in test [2], 9%.

Regarding `CCCCCCCCCCOc1ccc(/C=C/C(=O)OCC(O)CO)cc1` (centres undefined), the Decrease is recorded as 14% in test [1] and -3% in test [2].

Consider `CCCCCCCCCCCCCCCCCCOc1ccc(/C=C(\C)C(=O)OCCCO)cc1`, for which the Decrease in test [1] amounted to 14%; in test [2] it was 13%.

For the molecule `CCCCCCCCCCOc1ccc(/C=C/C(=O)O)cc1`, the results for the Decrease in test [1] and in test [2] were 18% and 9%, respectively.

On to `CCCCCCCCCCCCOc1ccc(/C=C(\C)C(=O)OCCCl)cc1`, for which the Decrease in test [1] was determined as 42%; in test [2] it was 21%.

With `CCCCCCCCCCCCCCCCOc1ccc(/C=C/C(=O)OCC(COC(=O)CCC)OC(=O)CCC)cc1` (centres undefined), the Decrease in test [1] is 36%; in test [2] it was 8%.

Regarding `CCCCCCCCCCCCCCOc1ccc(/C=C/C(=O)O)cc1`, the Decrease in test [1] is listed as 0%; in test [2], 7%.

As to `CCCCCCCCCCCCCCOc1ccc(/C=C/C(=O)OCC(O)CO)cc1` (centres undefined), the Decrease in test [1] is recorded as 24%; in test [2] it was 26%.

Take `CCCCCCCCCCCCOc1ccc(/C=C(\C)C(=O)OCC2COC(C)(C)O2)cc1` (centres undefined): the Decrease in test [1] was determined as 41%; in test [2] it was 16%.

`CCCCCCCCCCCCCCCCOc1ccc(/C=C(\C)C(=O)OCC(COC(=O)/C(C)=C/c2ccc(OCCCCCCCCCCCCCCCC)cc2)OC(=O)/C(C)=C/c2ccc(OCCCCCCCCCCCCCCCC)cc2)cc1` (centres undefined): the Decrease in test [1] was 9%; in test [2], 0%.

Regarding `CCCCCCCCCCCCCCOc1ccc(/C=C(\C)C(=O)OCC(COC(=O)c2cccnc2)OC(=O)c2cccnc2)cc1` (centres undefined), the Decrease in test [1] is on record as 17%; in test [2], 7%.

`CCCCCCCCCCCCCCOc1ccc(/C=C/C(=O)OCCCl)cc1`: the Decrease is given as -1% in test [1] and 11% in test [2].

Regarding `C=C(C)C(=O)OCCOC(=O)/C=C/c1ccc(OCCCCCCCCCCCC)cc1`, the values for the Decrease in test [1] and in test [2] were 34% and 13%, respectively.

For `CCCCCCCCCCCCCCOc1ccc(/C=C(\C)C(=O)OCC(O)COC(=O)c2cccnc2)cc1` (centres undefined), the results for the Decrease in test [1] and in test [2] were 33% and 4%, respectively.

Turning to `CCCCCCCCCCCCCCOc1ccc(/C=C(\C)C(=O)OC(CO)CO)cc1`, the Decrease in test [1] amounted to 38%; in test [2], 9%.

Consider `CCCCCCCCCCOc1ccc(/C=C(\C)C(=O)O)cc1`, for which the Decrease in test [1] is given as 43%; in test [2], 16%.
